Bioassay records: PubChem BioAssay, several laboratories
In the library only some 3.5% were active in any assay of this set; here they are far more common.
pPAFAH FP inh: inhibitors of human plasma PAF acetylhydrolase (pPAFAH); Q13093; recombinant pPAFAH, FP-rhodamine probe fluorescence polarization; inhibition, % at 3.39 µM; actives 1.5% (n = 330,000); AID 463082;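 active = inhibition above the mean inhibition across the screen plus 3 SD, cut at about 25% in these data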;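 also: inhibitors block binding of the rhodamine activity-based probe so polarization drops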
Target sequence (Q13093 whole entry, looked up): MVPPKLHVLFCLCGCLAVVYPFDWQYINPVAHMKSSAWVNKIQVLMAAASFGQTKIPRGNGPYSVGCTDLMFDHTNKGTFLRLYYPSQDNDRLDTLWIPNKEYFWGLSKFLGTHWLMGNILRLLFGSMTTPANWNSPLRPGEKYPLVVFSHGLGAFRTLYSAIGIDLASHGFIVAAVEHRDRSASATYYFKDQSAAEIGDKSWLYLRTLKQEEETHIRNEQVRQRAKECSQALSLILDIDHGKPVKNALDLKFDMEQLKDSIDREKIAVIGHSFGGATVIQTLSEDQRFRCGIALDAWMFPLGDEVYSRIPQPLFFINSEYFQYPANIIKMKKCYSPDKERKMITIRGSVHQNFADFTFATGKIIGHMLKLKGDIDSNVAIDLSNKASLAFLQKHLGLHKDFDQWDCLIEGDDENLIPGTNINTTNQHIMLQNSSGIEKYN
Apaf1 inhib: human Apaf-1 inhibition; O14727; reconstituted apoptosome caspase-3 activity, DEVD-Rh110 fluorescence; inhibition, % at 20 µM; actives 0.71% (n = 330,000); AID 489030; active = inhibition of at least 40% at 20 µM
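Material: reconstituted apoptosome with Apaf-1, cytochrome c, caspase-9, procaspase-3, dATP / Buffer or medium: pH 7.5 Hepes buffer with CHAPS, BSA, DTT / Also added: cytochrome c with DEVD-Rh110 / Schedule: compound with Apaf-1, dATP, procaspase-3 30 min, then 50 min reaction, room temperature / Technique: rhodamine 110 fluorescence at Ex 480/Em 540 nm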
PREPL inh: inhibitors of human prolyl oligopeptidase-like enzyme PREPL; actives 0.68% (n = 320,000); inhibition, % at 5.96 µM; recombinant PREPL, fluorescence polarization activity-based probe; in the data active = inhibition above about 43%
PAFAH1B3 inh: inhibitors of human PAFAH1B3; Q15102; recombinant PAFAH1B3, FP-rhodamine probe, fluorescence polarization; inhibition, % at 3.39 µM; actives 0.28% (n = 340,000); AID 492972;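 active = inhibition above the screen-wide average of all tested compounds plus 3 SD, cut at about 25% in these data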
Target sequence (Q15102 whole entry, looked up): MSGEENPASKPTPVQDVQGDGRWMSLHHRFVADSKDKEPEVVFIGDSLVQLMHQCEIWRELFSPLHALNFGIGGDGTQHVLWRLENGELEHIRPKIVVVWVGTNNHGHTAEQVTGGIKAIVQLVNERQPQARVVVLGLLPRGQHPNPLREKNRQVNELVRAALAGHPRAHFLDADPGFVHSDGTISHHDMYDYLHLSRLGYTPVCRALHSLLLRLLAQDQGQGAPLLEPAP
PAFAH2 FP inh: inhibitors of human PAFAH2; AID 492956; inhibition, % at 3.39 µM; actives 0.99% (n = 340,000); recombinant PAFAH2, FP-rhodamine activity probe, fluorescence polarization;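 active = inhibition above the mean over all tested compounds plus 3 SD, cut at about 30% in these data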;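 also: inhibitors block probe labeling of enzyme so polarization drops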
PAFAH1B2 FP inh: PAFAH1B2 (human) inhibition. P68402. recombinant PAFAH1B2, FP-rhodamine activity probe, fluorescence polarization. inhibition, % at 3.39 µM. actives 1.2% (n = 340,000). AID 492953;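 active = inhibition above the mean of all tested compounds plus 3 SD, cut at about 24% in these data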
Large screens that a line does not name were inactive.

Cc1ccc(NC(=O)CC(=O)c2ccc([N+](=O)[O-])cc2)cc1S(=O)(=O)Nc1cccc(Cl)c1	PAFAH1B2 FP inh 27
CCOC(=O)c1c(NC(=O)C2CCCCC2)sc2c1CCN(C(C)C)C2	none
Cc1ccc(C(=O)NNC(=O)c2ccncc2)cc1S(=O)(=O)N1CCOCC1	none
COc1ccc(/C=N/NC(=O)c2ccc(CN3C(=O)c4cccc5cccc3c45)cc2)cc1O	PAFAH1B2 FP inh 27
CCC(NC(=S)NCc1ccc(F)cc1)c1ccc(C(C)C)cc1 (centres undefined)	PAFAH1B2 FP inh 28.9
Cc1ccc(C(=O)NCc2ccco2)cc1S(=O)(=O)Nc1cccc(C)c1C	pPAFAH FP inh 33
O=C(Cc1ccc(Cl)cc1)NNC1CC(=O)N(c2ccc3ccccc3c2)C1=O (centres undefined)	PAFAH1B2 FP inh 25
N#CC1(C#N)COC23CCCCC2C1(C#N)C(=N)O3 (centres undefined)	PAFAH2 FP inh 35.5
N#CC12COC3(CCCCC3C1(C#N)C#N)OC2=N (centres undefined)	PAFAH1B3 inh 34.8, PAFAH2 FP inh 37.7
CCc1nnc(N/N=C/c2ccc(O)c(OC)c2)n1N	none
COc1ccc2c(=O)c(-c3ccc(C)cc3)c(-c3ccccc3)oc2c1	none (no result: PREPL inh)
Cc1cc2[nH]c(=O)c(=O)[nH]c2cc1S(=O)(=O)N1CCC(C)CC1	PAFAH1B2 FP inh 25
COc1cc(OC)c(N(C)S(=O)(=O)c2cccc(C(=O)OCC(=O)NCc3ccco3)c2)cc1Cl	pPAFAH FP inh 33, PAFAH2 FP inh 32
COc1ccc(Sc2ccc(/C=C3\C(=O)NN(c4ccccc4)C3=O)o2)cc1	pPAFAH FP inh 29, PAFAH2 FP inh 34, PAFAH1B2 FP inh 42
CC(=O)Nc1ccc(NC(=O)COC(=O)c2cc(S(=O)(=O)N3CCCC3)ccc2O)cc1	none
Cc1cc2ncn(S(=O)(=O)N3CCCCC3)c2cc1C	PAFAH1B2 FP inh 25
CCOC(=O)C(C(=O)Nc1nccs1)C1CCCCC1 (centres undefined)	none
O=S(=O)(c1ccc(-c2csc(Nc3ccc(F)cc3)n2)cc1)N1CCCC1	none
COc1ccccc1NS(=O)(=O)c1cc(NC(=O)Nc2ccc(Cl)cc2Cl)ccc1N1CCCCC1	pPAFAH FP inh 34
COCCNc1nnc(SCC(=O)NC(=O)c2ccccc2)s1	none
CCN(c1ccccc1)S(=O)(=O)c1ccc(Cl)c(NC(=O)COC(=O)c2cc(O)c3ccccc3c2O)c1	Apaf1 inhib 48 (no result: PAFAH1B3 inh, PAFAH2 FP inh, PAFAH1B2 FP inh)
CCCCn1c(N)c(N(CCOC)C(=O)c2ccc(S(=O)(=O)N(CC)c3ccccc3)cc2)c(=O)[nH]c1=O	none
CN(CCCN1c2ccccc2CCc2ccccc21)CC(=O)c1ccc(Cl)cc1	Apaf1 inhib 44.1 (no result: PAFAH1B3 inh, PAFAH2 FP inh, PAFAH1B2 FP inh)
CC(C)Cn1c2ccccc2c2cc(C(=O)O)ccc21	PAFAH1B2 FP inh 28.6
O=S(=O)(NC1=NCCC1)c1cccc(NC(=S)Nc2ccc(OC(F)F)cc2)c1	none
COc1ccc(NS(=O)(=O)c2ccc(O)c(C(=O)OCC(=O)Nc3ccc4c(c3)OCCO4)c2)cc1	pPAFAH FP inh 32
O=C(COc1ccc(Cl)cc1)NC1=NN(c2ccccc2)C(=O)C1	PAFAH1B2 FP inh 68
Cc1ccc(C2SCC(=O)N2Cc2ccccc2)cc1 (centres undefined)	PAFAH1B2 FP inh 29
CCOc1ccc(NC(=O)CN(C)C(=O)CC2CC3CCC2C3)cc1OCC (centres undefined)	none
O=C(c1ccc(F)cc1)C1CCN(C(=O)c2c(F)cccc2F)CC1	none
CC(C)n1ncc2c(C(=O)Nc3ccc(S(N)(=O)=O)cc3)cc(C3CC3)nc21	Apaf1 inhib 75
C=CCSc1nnc2c(n1)OC(c1cccnc1)Nc1ccccc1-2 (centres undefined)	none
O=C1C=C(O)c2cccc(O)c2C1=O	Apaf1 inhib 44
O=C(Nc1ncc(Cc2ccccc2)s1)C1=NCCN1	none
O=C(N1CCOCC1)C1(c2ccccc2)CCCCC1	PAFAH1B2 FP inh 28
Nc1ccc(OCCCc2c(N)nc(N)nc2N)cc1	PREPL inh 52
N/C(=N\OC(=O)C12CC3CC(CC(C3)C1)C2)c1ccccc1	none
Fc1ccccc1N1CCN(Cc2cc(-c3ccccc3)on2)CC1	none
CC1=C(C(=O)OC(C)C)C2(O)C(=O)c3ccccc3C2(O)N1 (centres undefined)	none
CCCCOC(=O)Oc1ccc2c(=O)c(Oc3cccc(C)c3)coc2c1	pPAFAH FP inh 27
O=C(O)CSc1cccc[n+]1[O-]	none
COc1ccc(OC)c(S(=O)(=O)NCCCN2CCOCC2)c1	none
Cn1cccc1C(=O)OCC(=O)Nc1ccc2c(c1)CCC2	pPAFAH FP inh 28, PAFAH2 FP inh 62
CC(C)(C)OC(=O)[C@H]1[C@H](c2ccc([N+](=O)[O-])cc2)C2(C(=O)c3ccccc3C2=O)C2c3ccccc3C=NN21 (some centres undefined)	PAFAH1B2 FP inh 83.8
CSc1ccc(C(c2c(C(=O)O)[nH]c3ccccc23)c2c(C(=O)O)[nH]c3ccccc23)cc1	pPAFAH FP inh 29, PAFAH1B2 FP inh 62
N#CC(=C=[N-])C1=C(C#N)C(c2ccccc2F)C([n+]2ccccc2)C(O)(C2CC2)N1 (centres undefined)	pPAFAH FP inh 30
O=C(Nc1ncccc1O)c1cccc(S(=O)(=O)N2CCCc3ccccc32)c1	none
CSc1nnc(-c2ccco2)c(-c2ccco2)n1	pPAFAH FP inh 31
